In ChEMBL document CHEMBL2010709, “Pinophilins A and B, inhibitors of mammalian A-, B-, and Y-family DNA polymerases and human cancer cell proliferation” (J Nat Prod, 2012):
Activity calls are given as the source filed them. No cut-off for these calls is given here.

What was measured:
[1] = biological target: Inosine-5'-monophosphate dehydrogenase 2 (Mus musculus, UniProt P24547); assay: Inhibition of mouse IMP dehydrogenase 2
BALL-1 = assay: Cell cycle arrest in human BALL-1 cells assessed as accumulation at S-phase at GI50 by tritiated thymidine incorporation assay; assay type: functional, cell-based
Polynucleotide kinase = Polynucleotide kinase (Enterobacteria phage T4, UniProt P06855); assay: Inhibition of T4 arnN8l pseT 1 polynucleotide kinase assessed as inhibition of Salmon sperm DNA phosphorylation using [gamma32P]ATP by liquid scintillation counting; parameters: species or system Tequatrovirus T4
Polynucleotide kinase, sequence (P06855 whole entry, looked up): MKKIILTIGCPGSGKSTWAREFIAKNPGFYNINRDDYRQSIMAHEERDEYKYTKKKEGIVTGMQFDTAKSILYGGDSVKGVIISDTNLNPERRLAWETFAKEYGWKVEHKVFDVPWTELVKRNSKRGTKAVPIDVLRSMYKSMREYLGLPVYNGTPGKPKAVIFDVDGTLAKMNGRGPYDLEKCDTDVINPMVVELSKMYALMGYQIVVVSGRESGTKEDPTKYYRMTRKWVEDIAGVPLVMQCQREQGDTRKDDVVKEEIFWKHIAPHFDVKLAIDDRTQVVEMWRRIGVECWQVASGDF

[2] = Growth inhibition of HDF cells after 72 hrs by WST-1 assay; assay type: cell-based; conditions: human
Method in brief: (§1)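 Normal cells (HDF, HUVEC) were grown in Eagle's MEM with 4.5 g/L glucose, 10% FCS, 5 mM L-glutamine and penicillin/streptomycin, 37 °C, 5% CO2. Cells were seeded at 1 × 10^4 per well, cultured 12 h, then exposed to compound (0.5% DMSO final) for 72 h. Viability was read by WST-1 at 450/630 nm. GI50 given as mean ± SE of five experiments.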

DNA polymerase beta = DNA polymerase beta (Rattus norvegicus, UniProt P06766); assay: Inhibition of rat DNA polymerase beta expressed in Escherichia coli JMpbeta5 assessed as inhibition of incorporation of dTTP into poly(dA)/oligo(dT)18 after 60 mins
Method in brief: (§2)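 Compound in DMSO was sonicated for 30 s, then held with enzyme (0.05 units final) at 0 °C for 10 min in 50 mM Tris-HCl pH 7.5, 1 mM DTT, 50% glycerol, 0.1 mM EDTA. The mixture was added to the standard reaction mix with poly(dA)/oligo(dT)18 (A/T = 2/1) and dTTP, 37 °C, 60 min. Activity was relative to no-inhibitor control; mean ± SE, three independent experiments.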

[3] = biological target: DNA-directed DNA/RNA polymerase mu (Homo sapiens, UniProt Q9NP87); assay: Inhibition of human His-tagged recombinant DNA polymerase mu expressed in Escherichia coli BL21 assessed as inhibition of incorporation of dTTP into poly(dA)/oligo(dT)18 after 60 mins; method in brief: as §2
DNA-directed DNA/RNA polymerase mu, sequence (Q9NP87 whole entry): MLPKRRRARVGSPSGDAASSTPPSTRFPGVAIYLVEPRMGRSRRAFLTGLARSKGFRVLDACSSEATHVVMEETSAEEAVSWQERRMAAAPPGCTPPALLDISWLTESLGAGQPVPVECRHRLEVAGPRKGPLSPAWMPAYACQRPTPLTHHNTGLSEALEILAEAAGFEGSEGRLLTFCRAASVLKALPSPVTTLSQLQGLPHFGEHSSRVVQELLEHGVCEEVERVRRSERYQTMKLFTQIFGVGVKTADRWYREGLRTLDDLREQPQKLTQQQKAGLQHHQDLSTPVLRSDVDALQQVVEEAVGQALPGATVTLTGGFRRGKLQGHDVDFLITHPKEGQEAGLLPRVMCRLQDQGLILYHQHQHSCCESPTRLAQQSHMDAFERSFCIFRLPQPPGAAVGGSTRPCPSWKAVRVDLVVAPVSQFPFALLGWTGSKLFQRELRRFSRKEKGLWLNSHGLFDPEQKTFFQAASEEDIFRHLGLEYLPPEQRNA

[4] = test system: Brassica oleracea var. botrytis; assay: Inhibition of cauliflower DNA polymerase alpha assessed as inhibition of incorporation of dTTP into activated DNA primer after 60 mins
Tequatrovirus T4 = assay: Inhibition of T4 bacteriophage DNA polymerase assessed as inhibition of incorporation of dTTP into activated DNA primer after 60 mins
HeLa = assay: Growth inhibition of human HeLa cells after 24 hrs by WST-1 assay; assay type: functional
Method in brief: (§3)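 Cancer cells were grown in McCoy's 5A with 10% FBS and penicillin/streptomycin, 37 °C, 5% CO2. Cells were seeded at 1 × 10^4 per well, cultured 12 h, then given compound (10 mM DMSO stock diluted in medium, 0.5% DMSO) for 24 h. WST-1 was added for 4 h and absorbance read at 450/630 nm. GI50 given as mean ± SE, five independent experiments.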

[5] = Growth inhibition of HUVEC cells after 72 hrs by WST-1 assay; assay type: cell-based; conditions: human; method in brief: as §1
[6] = Inhibition of calf DNA primase of polymerase alpha; parameters: species or system Bos taurus
[7] = biological target: DNA polymerase eta (Homo sapiens) (UniProt Q9Y253); assay: Inhibition of C-terminal-His6-tagged human pol eta expressed in Escherichia coli assessed as inhibition of incorporation of dTTP into poly(dA)/oligo(dT)18 after 60 mins
DNA polymerase eta (Homo sapiens), sequence (Q9Y253 whole entry, looked up): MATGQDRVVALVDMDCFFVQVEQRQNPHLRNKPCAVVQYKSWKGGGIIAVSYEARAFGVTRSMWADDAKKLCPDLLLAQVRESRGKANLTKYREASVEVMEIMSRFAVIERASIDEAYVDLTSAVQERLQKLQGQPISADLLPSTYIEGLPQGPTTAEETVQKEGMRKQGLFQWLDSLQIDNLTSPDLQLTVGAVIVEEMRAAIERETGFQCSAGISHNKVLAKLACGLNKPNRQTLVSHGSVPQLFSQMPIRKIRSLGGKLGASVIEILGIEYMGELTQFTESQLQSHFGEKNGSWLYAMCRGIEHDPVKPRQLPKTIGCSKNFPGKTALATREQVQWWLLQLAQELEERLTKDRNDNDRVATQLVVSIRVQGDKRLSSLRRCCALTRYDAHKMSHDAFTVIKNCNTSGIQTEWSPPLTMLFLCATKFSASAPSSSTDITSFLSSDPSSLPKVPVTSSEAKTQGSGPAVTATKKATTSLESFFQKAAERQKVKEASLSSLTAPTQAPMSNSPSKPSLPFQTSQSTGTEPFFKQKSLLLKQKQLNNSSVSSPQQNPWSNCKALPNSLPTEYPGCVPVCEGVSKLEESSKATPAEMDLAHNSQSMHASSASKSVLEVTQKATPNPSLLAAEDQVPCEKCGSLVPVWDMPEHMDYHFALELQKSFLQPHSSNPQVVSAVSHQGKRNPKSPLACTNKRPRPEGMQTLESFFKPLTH

[8] = Inhibition of calf DNA polymerase alpha assessed as inhibition of incorporation of dTTP into poly(dA)/oligo(dT)18 after 60 mins; parameters: species or system Bos taurus; method in brief: as §2
[9] = Inhibition of T7 RNA polymerase assessed as inhibition of incorporation of [3H]UTP after 30 mins by liquid scintillation counting; parameters: species or system Escherichia phage T7
[10] = Inhibition of Escherichia coli polymerase DNA polymerase 1 klenow fragment assessed as inhibition of incorporation of dTTP into poly(dA)/oligo(dT)18 after 60 mins; method in brief: as §2
A549 = assay: Growth inhibition of human A549 cells after 24 hrs by WST-1 assay; assay type: functional; conditions: A549, 24 h; method in brief: as §3
[11] = biological target: DNA nucleotidylexotransferase (Bos taurus, UniProt P06526); assay: Inhibition of calf TdT assessed as inhibition of incorporation of dTTP into oligo(dT)18(3'OH) after 60 mins
DNA nucleotidylexotransferase, sequence (P06526 whole entry): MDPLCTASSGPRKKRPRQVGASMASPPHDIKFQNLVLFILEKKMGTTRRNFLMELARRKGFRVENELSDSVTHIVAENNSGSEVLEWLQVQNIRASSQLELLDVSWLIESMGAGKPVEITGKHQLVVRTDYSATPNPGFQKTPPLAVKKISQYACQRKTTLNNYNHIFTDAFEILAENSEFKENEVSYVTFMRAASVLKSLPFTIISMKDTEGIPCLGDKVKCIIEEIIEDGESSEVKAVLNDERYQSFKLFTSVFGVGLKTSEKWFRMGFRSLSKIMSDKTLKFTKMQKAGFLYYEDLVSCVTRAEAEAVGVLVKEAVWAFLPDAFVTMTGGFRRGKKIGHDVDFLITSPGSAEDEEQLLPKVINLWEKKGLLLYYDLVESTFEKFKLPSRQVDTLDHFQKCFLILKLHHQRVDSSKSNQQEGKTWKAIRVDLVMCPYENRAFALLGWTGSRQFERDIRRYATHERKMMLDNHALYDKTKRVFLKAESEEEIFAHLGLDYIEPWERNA
Method in brief: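 Enzyme (0.05 units) was preincubated with compound in DMSO at 0 °C for 10 min in Tris-HCl pH 7.5/DTT/glycerol/EDTA buffer, then reacted at 37 °C for 60 min. Substrates were poly(rA)/oligo(dT)18 (A/T = 2/1) plus dTTP for HIV-1 RT, and oligo(dT)18 (3′-OH) primer plus dTTP for calf thymus TdT. Activity was relative to uninhibited control; mean ± SE of three experiments.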

[12] = Inhibition of cauliflower DNA polymerase alpha assessed as inhibition of incorporation of dTTP into poly(dA)/oligo(dT)18 after 60 mins; parameters: species or system Brassica oleracea var. botrytis; method in brief: as §2
Deoxyribonuclease-1 = Deoxyribonuclease-1 (Bos taurus, UniProt P00639); assay: Inhibition of bovine deoxyribonuclease 1 using [3H]-labelled DNA after 30 mins by agarose gel electrophoresis
Deoxyribonuclease-1, sequence (P00639 whole entry): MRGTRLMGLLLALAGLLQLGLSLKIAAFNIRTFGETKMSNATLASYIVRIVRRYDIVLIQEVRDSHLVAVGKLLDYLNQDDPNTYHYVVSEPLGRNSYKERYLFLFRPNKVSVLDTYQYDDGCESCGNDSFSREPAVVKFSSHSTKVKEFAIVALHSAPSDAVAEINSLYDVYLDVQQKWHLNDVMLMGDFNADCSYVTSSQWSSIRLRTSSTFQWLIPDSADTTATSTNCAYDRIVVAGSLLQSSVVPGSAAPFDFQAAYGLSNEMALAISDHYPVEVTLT

DNA polymerase kappa = biological target: T1, DNA polymerase kappa (Homo sapiens, UniProt Q9UBT6); assay: Inhibition of human C-terminal-His6-tagged DNA polymerase kappa expressed in Escherichia coli assessed as inhibition of incorporation of dTTP into poly(dA)/oligo(dT)18 after 60 mins; method in brief: as §2
T1 sequence (Q9UBT6 whole entry): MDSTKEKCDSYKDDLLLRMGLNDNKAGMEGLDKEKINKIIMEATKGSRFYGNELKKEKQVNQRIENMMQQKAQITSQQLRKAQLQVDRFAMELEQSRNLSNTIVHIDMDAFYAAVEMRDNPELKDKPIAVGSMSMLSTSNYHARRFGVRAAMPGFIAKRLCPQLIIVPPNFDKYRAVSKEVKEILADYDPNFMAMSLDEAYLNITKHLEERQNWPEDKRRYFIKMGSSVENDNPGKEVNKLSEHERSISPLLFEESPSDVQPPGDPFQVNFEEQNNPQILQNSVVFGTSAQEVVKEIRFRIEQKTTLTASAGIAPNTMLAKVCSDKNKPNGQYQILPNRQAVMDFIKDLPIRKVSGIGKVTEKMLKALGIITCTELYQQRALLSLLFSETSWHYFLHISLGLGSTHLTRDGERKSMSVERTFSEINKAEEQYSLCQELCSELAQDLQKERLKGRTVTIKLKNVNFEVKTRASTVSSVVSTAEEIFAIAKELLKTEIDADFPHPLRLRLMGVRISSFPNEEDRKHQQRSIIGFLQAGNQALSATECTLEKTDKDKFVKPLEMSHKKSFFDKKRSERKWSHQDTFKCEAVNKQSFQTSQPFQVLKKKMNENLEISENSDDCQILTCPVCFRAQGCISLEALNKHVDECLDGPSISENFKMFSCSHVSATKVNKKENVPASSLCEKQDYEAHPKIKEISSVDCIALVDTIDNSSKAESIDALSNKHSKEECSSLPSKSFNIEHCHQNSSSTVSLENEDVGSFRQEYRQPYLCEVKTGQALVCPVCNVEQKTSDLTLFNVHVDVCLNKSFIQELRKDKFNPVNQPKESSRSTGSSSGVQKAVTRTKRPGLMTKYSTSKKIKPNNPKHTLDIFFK

Inosine-5'-monophosphate dehydrogenase 2, sequence (P24547 whole entry): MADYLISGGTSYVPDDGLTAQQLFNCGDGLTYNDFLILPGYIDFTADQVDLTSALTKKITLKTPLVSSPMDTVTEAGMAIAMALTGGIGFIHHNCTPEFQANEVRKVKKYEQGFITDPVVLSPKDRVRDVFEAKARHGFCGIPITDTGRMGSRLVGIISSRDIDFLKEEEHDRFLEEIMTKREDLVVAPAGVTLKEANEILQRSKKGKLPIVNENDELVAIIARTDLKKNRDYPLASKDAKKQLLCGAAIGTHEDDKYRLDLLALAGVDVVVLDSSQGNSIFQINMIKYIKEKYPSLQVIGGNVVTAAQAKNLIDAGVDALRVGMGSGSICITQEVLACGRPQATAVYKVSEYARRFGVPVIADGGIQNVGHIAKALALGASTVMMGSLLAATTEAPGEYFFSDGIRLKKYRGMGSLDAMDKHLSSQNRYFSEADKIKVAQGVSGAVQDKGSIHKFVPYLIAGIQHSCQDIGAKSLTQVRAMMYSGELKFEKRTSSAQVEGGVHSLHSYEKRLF

Structure (SMILES)	IC50 [1]	Activity (BALL-1)	IC50 (Polynucleotide kinase)	GI50 at 72 h [2]	IC50 (DNA polymerase beta)	IC50 [3]	inhibition [4]	inhibition (Tequatrovirus T4)	GI50 (HeLa)	GI50 at 72 h [5]	IC50 [6]	IC50 [7]	IC50 [8]	IC50 [9]	IC50 [10]	GI50 (A549)	IC50 [11]	IC50 [12]	IC50 (Deoxyribonuclease-1)	IC50 (DNA polymerase kappa)
C/C=C/C1=CC2=CC(=O)[C@@](C)(O)[C@@H](OC(=O)c3c(C)cc(O)cc3O)[C@@H]2CO1	> 200 µM	Active	> 200 µM	> 200 µM	> 200 µM	> 200 µM	inactive	inactive	68.8 µM	> 200 µM	> 200 µM	63.1 µM	63.2 µM	> 200 µM	> 200 µM	65.7 µM	> 200 µM	> 200 µM	> 200 µM	59.8 µM
C/C=C/C1=CC2=CC(=O)[C@@](C)(OC(=O)c3c(C)cc(O)cc3O)[C@@H](O)[C@@H]2CO1 [PINOPHILIN A]	> 200 µM	Active	> 200 µM	> 200 µM	> 200 µM	> 200 µM	inactive	inactive	55.6 µM	> 200 µM	> 200 µM	50.9 µM	49.1 µM	> 200 µM	> 200 µM	52.5 µM	> 200 µM	> 200 µM	> 200 µM	48.6 µM
Cc1cc(O)cc(O)c1C(=O)O[C@H]1[C@@H]2COC(/C=C/CO)=CC2=CC(=O)[C@@]1(C)O [PINOPHILIN B]	> 200 µM	Active	> 200 µM	> 200 µM	> 200 µM	> 200 µM	inactive	inactive	99 µM	> 200 µM	> 200 µM	92.1 µM	89.5 µM	> 200 µM	> 200 µM	93.1 µM	> 200 µM	> 200 µM	> 200 µM	88.9 µM
